M1 agonist – M1 muscarinic receptor agonism. CHO-M1 cells, Fluo-4 calcium fluorescence, agonist mode; hits give high values. B-score at 10 µM. actives 3% (n = 64,000). AID 626;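 active = fluorescence rise, raw or as B-score row- and column-corrected plate score, outside the 99.7% band of its plate's samples, either direction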
S1P3 ag – S1P3 (human) receptor agonism | actives 0.1% (n = 60,000) | S1P3 NFAT-BLA reporter cells, FRET ratio; relative to 1 µM S1P, basal subtracted | activation, % at 4.5 µM;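 active = activation above the screen-wide mean plus 3 SD, cut at about 4.5% in these data, passing the limit was not always enough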
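Measure – % activation relative to 1 µM S1P (100%), per plate · System – stable CHO line with human S1P3, Gα16, NFAT-BLA reporter · Timing – cells plated overnight, compound 4 h 37 °C, substrate 2 h RT · Technique – fluorescent BLA substrate, ex 405 nm, em 460/535 nm ratio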
M1 antag – M1 muscarinic receptor (rat) antagonism; P08482; CHO-M1 cells, Fluo-4 calcium, ACh EC80 antagonist mode; hits give low values; B-score at 10 µM; actives 3.4% (n = 64,000);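 active = calcium fluorescence response, raw or row-and-column corrected B-score, differing from the plate sample mean either way at a set confidence level, mostly lower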
D1 allo mod – D1 dopamine receptor (human) allosteric modulation. actives 5.9% (n = 58,000). HEK293 D1, CRE-luciferase, dopamine EC30 potentiation; actives deviate in either direction. B-score at 10 µM;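 active = luminescence count or its row- and column-corrected plate score outside the 99.7% band of the plate's sample wells, on either side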
TNAP act mid DEA – activates human TNAP at intermediate phosphate acceptor concentration. 64,000 tested, under 10 active. P05186. purified TNAP, CDP-star luminescence, 100 mM DEA, 30 min; hits give high values; scale: 0 levamisole-inhibited, 1 vehicle-only enzyme. activation factor at 20 µM;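 active = activation factor of at least 2 at 20 µM, relative to controls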
Target sequence (P05186 whole entry, looked up): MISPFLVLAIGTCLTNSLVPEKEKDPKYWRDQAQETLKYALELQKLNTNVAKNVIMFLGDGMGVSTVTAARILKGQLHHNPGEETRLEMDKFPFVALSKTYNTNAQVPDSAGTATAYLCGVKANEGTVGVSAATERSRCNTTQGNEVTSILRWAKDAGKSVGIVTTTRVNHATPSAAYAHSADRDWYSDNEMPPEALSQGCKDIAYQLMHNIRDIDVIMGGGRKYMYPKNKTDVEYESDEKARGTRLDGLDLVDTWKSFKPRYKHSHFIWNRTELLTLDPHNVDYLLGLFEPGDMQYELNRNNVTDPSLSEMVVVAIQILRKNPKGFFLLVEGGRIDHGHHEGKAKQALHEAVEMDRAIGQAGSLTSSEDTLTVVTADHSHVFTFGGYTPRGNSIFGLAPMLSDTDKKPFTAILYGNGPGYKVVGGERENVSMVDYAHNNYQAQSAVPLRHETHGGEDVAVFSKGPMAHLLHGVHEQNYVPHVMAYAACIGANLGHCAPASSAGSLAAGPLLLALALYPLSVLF
S1P1 ag pot – agonists and agonism potentiators of human S1P1 receptor; P21453; S1P1 CRE-bla cells, forskolin, beta-lactamase FRET, potentiator mode; S1P1 agonist co-added at EC20, 2 nM; 100% = saturating reference agonist, 0% = basal; activation, % at 9.5 µM; actives 0.57% (n = 56,000); AID 449;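 active = activation above a cutoff set at the mean activation of all tested compounds plus 3 SD, cut at about 54% in these data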;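 also: forskolin at 4 µM as EC80 and the EC20 agonist is SEW2871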
M1 agonist conf – confirmation of rat M1 muscarinic receptor agonists; CHO-M1 cells, Fluo-4 calcium fluorescence, agonist mode; actives lie on both sides; actives 19% (n = 1,700); shares compounds with M1 agonist; fluorescence change (max-min) at 10 µM;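 active = fluorescence change differs from the solvent-only DMSO control mean at a set confidence level in both duplicate runs; inconclusive = differs from solvent-only control mean in just one of two runs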;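 also: an EC20 dose of acetylcholine follows compound addition during the same imaging run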
M4 ag counter – counter-screen for M1 agonists: activity at rat M4 receptor; AID 1741; shares compounds with M1 agonist; fluorescence change (max-min) at 10 µM; CHO M4/Gqi5 cells, Fluo-4 calcium fluorescence, agonist mode; actives lie on both sides; actives 9% (n = 1,700);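 active = fluorescence change differing from the plate's solvent-only control wells at 99.7% confidence in both duplicates, whether higher or lower; inconclusive = differs from solvent controls in only one of two duplicates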
D1 PAM confirm – D1 receptor (human) allosteric modulation, confirmed. AID 642. shares compounds with D1 allo mod. actives 88% (n = 2,200). luminescence at 10 µM. HEK293 D1 CRE-luciferase, dopamine EC30 potentiation; hits give high values;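 active = luminescence in either of two replicates above the same-plate mean plus 3 SD of the low-dose dopamine control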
D1 ag no DA – activates D1 CRE-luciferase signal without dopamine present; HEK293 D1 CRE-luciferase, luminescence, no dopamine; hits give high values; luminescence at 10 µM; shares compounds with D1 allo mod; actives 0.8% (n = 1,900); in the data active = luminescence above about 3900
Isoprot counter – counter-screen for D1 modulators: isoproterenol response in HEK293 cells; shares compounds with D1 allo mod; HEK293 D1 CRE-luciferase, isoproterenol EC30 counter-screen; hits give high values; luminescence at 10 µM; actives 63% (n = 2,200); AID 647;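 active = luminescence in either replicate above plate mean of wells with a partly effective reference agonist dose plus 3 SD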;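 also: isoproterenol raises cAMP through native beta-adrenoceptor Gs so signal bypasses D1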
Of the large screens only hits and unclear results are named; the others gave an inactive call (follow-up assays come after a bar, where shown). Sampled rows, rich in hits. Any-hit rate of the full collection: about 11%.

Cc1[nH]n2c(=O)cc(C(C)C)nc2c1-c1ccccc1	none (no result: D1 allo mod)
Cc1cc(N)n(-c2nc(-c3cccnc3)nc3ccccc23)n1	M1 agonist 5.6, D1 allo mod 4.3 (no result: S1P3 ag, S1P1 ag pot) | M1 agonist conf inconclusive | M4 ag counter inactive | D1 PAM confirm 12176 | D1 ag no DA inactive | Isoprot counter inactive
CCCCc1ccc(C2C(C#N)=C(N)SC(N)=C2C#N)s1	none
COC(=O)c1sc(NC(=O)c2ccco2)nc1C	none
Clc1ccc(-n2nnnc2-c2ccccc2)cc1	M1 agonist 3.3, D1 allo mod 3.5 | M1 agonist conf -26 | M4 ag counter inactive | D1 PAM confirm 8784 | D1 ag no DA inactive | Isoprot counter inactive
C/C(=C\c1ccccc1)CN1CCN(c2ccccc2)CC1	none (no result: S1P3 ag, S1P1 ag pot)
CCN(CC(=O)Nc1ccc2c(c1)OCCO2)c1nc(-c2cccnc2)nc2ccccc12	M1 agonist 7.3, D1 allo mod 3.6 | M1 agonist conf -28 | M4 ag counter inconclusive | D1 PAM confirm 7472 | D1 ag no DA inactive | Isoprot counter 3272
CC(C)CN(C(=O)COC(=O)c1cc2c(s1)CCC2)C1CCS(=O)(=O)C1 (stereo not given)	none
C=CCOc1ccc(CNc2nn[nH]n2)cc1	none
CC(C)(C)C(=O)c1sc(Nc2ccccc2)nc1N	M1 agonist 3.1, D1 allo mod 12 | M1 agonist conf inconclusive | M4 ag counter inactive | D1 PAM confirm 16628 | D1 ag no DA inactive | Isoprot counter 4168
O=C(CN1CCOCC1)Nc1scc(-c2ccccc2)c1C(=O)N1CCOCC1	M1 agonist 3.4 | M1 agonist conf inconclusive | M4 ag counter inactive
CCOC(=O)c1cnc(SCC(=O)c2ccccc2)nc1N	none
CCOC(=O)c1cc(-c2ccc3c(c2)OCCO3)nc2c1c(C)nn2CCC#N	none
CN(C)c1ccc(NC(=O)c2sc(SCC(=O)Nc3nccs3)nc2N)cc1	M1 agonist 7.09 (no result: D1 allo mod) | M1 agonist conf inactive | M4 ag counter inconclusive
CCOc1ccc(-c2nc(CSCC(=O)N3CCN(C(=O)c4ccco4)CC3)c(C)o2)cc1	M1 agonist -3.5, D1 allo mod 3.6 | M1 agonist conf inconclusive | M4 ag counter inactive | D1 PAM confirm inactive | D1 ag no DA inactive | Isoprot counter 3468
CCOC(=O)C1CCN(C(=O)CSCc2nc(-c3ccc(OCC)cc3)oc2C)CC1	M1 agonist 5.1, D1 allo mod 5.7 | M1 agonist conf inactive | M4 ag counter inconclusive | D1 PAM confirm 12112 | D1 ag no DA inactive | Isoprot counter 4784
COC(=O)c1cc(OC)c(OC)cc1NC(=O)C1CCC(=O)N1S(=O)(=O)c1ccc(C)cc1 (stereo not given)	M1 agonist -2, D1 allo mod 9.2 | M1 agonist conf inconclusive | M4 ag counter inactive | D1 PAM confirm 16888 | Isoprot counter 7188
Cc1ccc(S(=O)(=O)c2cc3c(=O)n4ccccc4nc3n(Cc3ccco3)c2=N)cc1C	M1 agonist 5.9, D1 allo mod 6 | M1 agonist conf inactive | M4 ag counter inactive | D1 PAM confirm 13264 | D1 ag no DA inactive | Isoprot counter 3644
Cc1ccc(S(=O)(=O)c2cc3c(=O)n4ccccc4nc3n(C)c2=N)cc1	M1 agonist 5.1, D1 allo mod 5.3 | M1 agonist conf inactive | M4 ag counter inconclusive | D1 PAM confirm 13268 | D1 ag no DA inactive | Isoprot counter 3184
O=C1c2ccccc2N2C(=O)c3ccccc3C2N1O (stereo not given)	none (no result: D1 allo mod)
COc1cc(C2C(C#N)=C(N)Oc3cc(N(C)C)ccc32)cc2c1OCO2 (stereo not given)	M1 agonist 45, D1 allo mod 7.3 | M1 agonist conf 206 | M4 ag counter 203 | D1 PAM confirm 15056 | D1 ag no DA inactive | Isoprot counter 4588
CCc1nc2ccccc2n(CC)c1=O	M1 agonist 13, D1 allo mod 4.2 | M1 agonist conf inactive | M4 ag counter inactive | D1 PAM confirm 10236 | D1 ag no DA inactive | Isoprot counter 3340
OCCN(Cc1ccccc1)Cc1ccc(F)c(F)c1	none
O=C(c1ccco1)N1CCN(CC(O)Cn2c3ccccc3c3ccccc32)CC1 (stereo not given)	none (no result: S1P3 ag, S1P1 ag pot)
COC(=O)c1ccccc1NC(=O)C1CCCN(S(=O)(=O)c2ccc(OC)cc2)C1 (stereo not given)	none (no result: S1P1 ag pot)
COc1ccc2c(c1OC)C(=O)N1c3ccccc3C(=O)N(c3ccc(F)cc3)C21 (stereo not given)	M1 agonist 13 (no result: D1 allo mod) | M1 agonist conf inactive | M4 ag counter inactive
COc1ccc(C)cc1S(=O)(=O)Nc1ccccc1C	none
O=C1CS/C(=N\C(=O)N2c3ccccc3Sc3ccccc32)N1	none
CC(=O)N1CCc2cc(Br)cc(S(=O)(=O)NCCCN3CCCC(C)C3)c21 (stereo not given)	none
C=CCOC(=O)C1=C(C)Nc2nc3ccccc3n2C1c1ccncc1 (stereo not given)	none
C=CCOn1c(=O)c(C)[n+]([O-])c2ccccc21	none (no result: S1P1 ag pot)
COCCCNC(=O)C(C#N)c1nc2ccccc2nc1N1CCCC1 (stereo not given)	M1 agonist 340, D1 allo mod 12 | M1 agonist conf 230 | M4 ag counter 749 | D1 PAM confirm 18008 | D1 ag no DA inactive | Isoprot counter 12040
COc1nc(N(c2ccccc2)c2ccccc2)nc(-n2ccnc2)n1	M1 agonist 3.4, D1 allo mod 4.3 | M1 agonist conf inactive | M4 ag counter inactive | D1 PAM confirm 12628 | D1 ag no DA inactive | Isoprot counter 4028

Screening data: PubChem BioAssay, several laboratories
